PMI act satM6P: increases human PMI activity with near-saturating mannose 6-phosphate. coupled PMI enzyme assay, resazurin fluorescence, 20 min; stronger effect = higher value; 1 = untreated enzyme, 0 = substrate-free blank. 190,000 tested, 0.34% active. activation factor at 20 µM;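 active = activation factor of 2 or more at 20 µM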
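Material: human phosphomannose isomerase with PGI, G6PDH, diaphorase coupling enzymes. Quantity: 15 ng/mL PMI. Medium: HEPES pH 7.4 buffer with MgCl2 and Tween-20. Reagent: Near-saturating mannose-6-phosphate, 1.0 mM. Compound: 20 µM single dose. Times: enzyme reaction with compound 20 min at room temperature. Detection: resorufin fluorescence at Ex 544/Em 590 nm.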
ROMK primary: modulates human ROMK potassium channel activity. Tet-inducible ROMK, thallium flux fluorescence; actives lie on both sides. B-score at 10 µM. 130,000 tested, 2% active. AID 1918;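 active = signal ratio slope over the read window, or its plate-corrected B-score, at least 3 SD from the plate mean, either direction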;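 note: B-score of the F/F0 ratio slope over 7 to 12 s after thallium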
Target sequence (P48048 whole entry, looked up): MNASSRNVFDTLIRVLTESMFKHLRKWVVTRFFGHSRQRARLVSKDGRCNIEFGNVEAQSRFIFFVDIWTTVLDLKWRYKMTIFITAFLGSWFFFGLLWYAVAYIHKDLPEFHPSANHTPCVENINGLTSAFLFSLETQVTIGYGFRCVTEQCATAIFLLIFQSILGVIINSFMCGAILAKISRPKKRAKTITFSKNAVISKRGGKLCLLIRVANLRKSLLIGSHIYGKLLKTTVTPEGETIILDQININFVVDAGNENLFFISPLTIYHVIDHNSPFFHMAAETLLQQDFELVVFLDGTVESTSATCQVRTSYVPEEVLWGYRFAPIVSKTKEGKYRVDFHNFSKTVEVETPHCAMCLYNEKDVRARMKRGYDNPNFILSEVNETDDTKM
KCC2 mod: KCC2 (human) Cl- transport modulation. KCC2 cells, thallium flux FluoZin-2 fluorescence. B-score of Tl+ flux slope (higher = more flux/activation; lower = inhibition) at 10 µM. 190,000 tested, 2.2% active. Q9H2X9;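 active = thallium flux slope and its plate-corrected score both differing from the plate sample mean at a set confidence after two filtering rounds, in either direction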;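 note: slope of fluorescence scaled to starting intensity during 10 to 20 s after thallium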
ABCB1 inh: blocks JC-1 efflux by human ABCB1 transporter; P08183; CCRF-Adr cells, flow cytometry; inhibition, % at 6.6 µM; 190,000 tested, 0.067% active; in the data active = inhibition above about 40%;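 note: 0% = vehicle and 100% = reference inhibitor; higher value means more JC-1 retained so stronger ABCB1 efflux block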
PMI activator: increases human mannose-6-phosphate isomerase activity; AID 1214; 190,000 tested, 0.005% active; purified human PMI, coupled resazurin fluorescence, 20 min; stronger effect = higher value; 1 = vehicle control, 0 substrate-free wells; activation factor at 20 µM;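 active = activation factor of 2 or more at 20 µM, relative to plate controls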
ABCG2 inh: inhibitors of human ABCG2 transporter, ABCB1 counter-screen | inhibition, % at 6.6 µM | Q9UNQ0 | 190,000 tested, 0.1% active | IgMXP3 cells, JC-1 efflux, flow cytometry;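 active = inhibition above 80%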;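 note: 0% = DMSO and 100% = nicardipine control wells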
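Read-out basis: Efflux inhibition in percent versus controls | Test system: ABCG2 IgMXP3 and barcoded ABCB1 CCRF-Adr cell mix | Quantity: 3 million cells/mL in well | Schedule: 10 min at 25 °C | Control set: Nicardipine as high control, DMSO as low control | Reagent: JC-1 as fluorescent efflux pump substrate | Signal: Flow cytometry of retained JC-1 fluorescence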
KCC2 secondary: KCC2 (human) modulation, secondary assay | shares compounds with KCC2 mod | HEK293-KCC2, thallium flux, FluoZin2 fluorescence; stronger effect = higher value | normalised thallium flux (F/F0 slope) at 10 µM | 3,700 tested, 15% active;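 active = thallium flux slope above the same plate's solvent-only control mean plus 3 SD; inconclusive = the two replicate wells disagree; inactive = no significant difference from solvent-only control wells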
KCC2 bumet counter: thallium flux despite bumetanide block in KCC2 cells, secondary assay 3 | normalized thallium flux at 10 µM | 3,700 tested, 49% active | AID 1714 | HEK293-KCC2 + bumetanide/ouabain, thallium flux FluoZin2; stronger effect = higher value | shares compounds with KCC2 mod;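 active = thallium entry rate above the same plate's blocked-transporter control wells by more than 3 SD; inconclusive = the two repeat wells disagree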;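 note: raw slope of fluorescence over initial fluorescence between 10 and 20 s after thallium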
KCC2 sec2: KCC2 (human) modulation, second secondary assay; shares compounds with KCC2 mod; HEK293-KCC2, thallium flux FluoZin2 fluorescence; actives lie on both sides; F/F0 rise rate, 10–20 s post-thallium; normalized thallium flux at 10 µM; 3,700 tested, 23% active; AID 1715;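 active = thallium flux slope more than 3 SD above or below the plate's solvent-only control mean, mostly below; inconclusive = the two repeat wells disagreed; inactive = no significant shift from solvent-only controls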;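 note: raw slope with 0.1% DMSO as baseline and bumetanide as block control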
HEK counter1: parental HEK flux effect, counter-screen; AID 1716; 3,700 tested, 46% active; shares compounds with KCC2 mod; HEK293 parental cells, thallium flux FluoZin2, ouabain; baseline-ratio fluorescence slope, 10–20 s after thallium; thallium flux rate (normalised fluorescence) at 10 µM;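 active = thallium flux rate significantly above the same plate's solvent-only control wells, beyond their mean plus 3 SD; inconclusive = the two replicate wells gave conflicting results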
KCC2 retest ouab: modulates human KCC2 on retest with ouabain; HEK293-KCC2, thallium flux FluoZin2 fluorescence; bidirectional: low = inhibitor, high = activator; shares compounds with KCC2 mod; 3,700 tested, 48% active; raw Tl+ flux slope (below DMSO = inhibition, above = activation) at 10 µM; AID 1717;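 active = thallium flux slope beyond 3 SD from same-plate DMSO control mean in most replicates, usually higher, sometimes lower; inconclusive = repeat tests gave conflicting results; inactive = no significant difference from controls in most replicates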;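 note: slope of initial-normalized fluorescence between seconds 10 and 20 after thallium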
HEK293 Tl flux2: acts in parental HEK cells, second KCC2 counter-screen | thallium flux slope at 10 µM | 3,700 tested, 33% active | shares compounds with KCC2 mod | AID 1718 | HEK293 parental, thallium flux FluoZin-2 fluorescence slope;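 active = thallium flux slope above the same plate's solvent-control mean plus 3 SD in both duplicate wells; inconclusive = duplicate wells that disagreed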;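 note: run without ouabain in cells lacking the KCC2 cotransporter; slope of fluorescence scaled to its starting value between 10 and 20 s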
ROMK hit retest: retested hit modulating human ROMK potassium channel; ROMK thallium flux, fluorescence ratio; stronger effect = lower value; normalized thallium flux (F/F0 slope) at 10 µM; AID 1917; 3,000 tested, 54% active; shares compounds with ROMK primary;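 active = Flux at 10 µM at least 3 SD below or above vehicle control mean in one or both replicates; inconclusive = no clear call, values can overlap the other calls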
* marks the source's active call; other numbers are inactive results; ? = inconclusive; · = not tested or not shown. In the library only some 3.3% were active in any assay of this set; here they are far more common.

SMILES	PMI act satM6P	ROMK primary	KCC2 mod	ABCB1 inh	PMI activator	ABCG2 inh	ROMK hit retest	others
CN1C2CCC1/C(=C/c1ccccn1)C(=O)/C2=C\c1ccccn1	1	-3.8*	·	1	1.1	2	0.043*
CCn1c(=O)n(CC)c2cc([N+](=O)[O-])c(N3CCNCC3)cc21	1	0.1	1.1	1	1	5	·
Cc1cccc(-n2c(O)c(/C=C3/C(c4ccccc4)=Nc4ccccc43)c(=O)[nH]c2=O)c1	·	·	-2.7	·	·	·	0.044*
CCCCCCn1c(O)c(C=NC2CCN(Cc3ccccc3)CC2)c(=O)[nH]c1=O	1	0.026	·	1	0.9	2	·	KCC2 secondary=0.018;KCC2 bumet counter=0.0046;KCC2 sec2=?;HEK counter1=0.007;KCC2 retest ouab=0.015;HEK293 Tl flux2=0.0096
C=CCn1c(O)c(C(C)=O)c(=O)[nH]c1=O (tested in a mixture with another compound)	·	·	0.95	·	·	·	·
O=c1c(C=Nc2cccnc2Cl)c(O)n(CCCCl)c(=O)n1C1CCCCC1	1.2	-0.39	1.3	1	1	6	·
OC1(c2ccc(F)cc2)CC2CCC(C1)N2Cc1nnnn1C1CCCCC1 (stereo not given)	0.9	-4.8*	·	1	1	5	0.057*
S=C1CN=C(c2ccccc2Cl)c2cc(Cl)ccc2N1	1	-0.033	5.8*	0	1	1	·
Cc1ccc2c(c1)C1CN(C)CCC1N2C(=O)/C(C#N)=C/c1ccc2c(c1)OCO2 (stereo not given)	0.9	-3.1*	0.27	5	1	8	0.053*
O=P(O)(Oc1ccccc1)OC(c1ccccc1)C(F)(F)C(F)(F)F (stereo not given)	1.1	-0.58	-0.023	1	1.2	3	·
CC(C)NC(C)C(=O)c1ccc2ccccc2c1 (stereo not given)	1	0.86	1.4	0	1	1	·
Cc1ccccc1N1C(=O)NC(=O)/C(=C/c2ccc(N3CCOCC3)o2)C1=O	·	·	4.3	·	·	·	·
O=C(CN1CCCCC1)c1ccc2c(c1)OCO2	·	0.025	1.4	·	·	·	·
CCC(C)c1ccc(N2C(=O)NC(=O)/C(=C/c3cccn3CCOc3ccc(C)cc3)C2=O)cc1 (stereo not given)	0.9	·	-0.84	0	0.9	-1	0.047*
N#Cc1ccc(/C=C/C(=O)O)cc1	·	·	-0.35	·	·	·	·
c1ccc2c(c1)CC1CNCc3cccc(c31)S2 (stereo not given)	0.9	-2.8*	2.4	0	0.9	0	0.054*
CCCCCSc1cc(OC)c(CCN(C)C)cc1OC	1.1	-1.5	1.7	0	1.1	-1	·
O=c1c(C=NCCN2CCNCC2)c(O)n(C2CCCCC2)c(=O)n1C1CCCCC1	0.9	-3.7*	0.54	1	0.9	3	0.075
CN(CCCCC(=O)/C=N/O)Cc1ccccc1 (tested in a mixture with another compound)	1.1	3.3*	·	0	1.1	0	0.083

Source: PubChem
